# Experiments:
# [1] = organism: Mus musculus; assay: % inhibition of metastasis at 103 uM in mice; assay type: functional
# Method in brief: (§1)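 B16 BL6 cells (3×10^5) were precultured 24 h in DMEM/FBS (37 °C, 5% CO2), then exposed to compound for 72 or 24 h. Cells were detached with 0.05% trypsin/0.02% EDTA, and 1×10^5 cells in 0.1 mL cation-free DPBS were injected into the tail vein of female BDF1 mice (7 weeks, five per group).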
# [2] = organism: Mus musculus; assay: Cell growth at 172 uM concentration in mice; assay type: functional
# Method in brief: (§2)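 B16 BL6 cells (3×10^5) were precultured 24 h in DMEM/FBS at 37 °C, 5% CO2, then incubated with or without compound for 72 or 24 h under the same conditions. After 0.05% trypsin/0.02% EDTA release, cells were suspended in 1 mL divalent cation-free DPBS and reported as cells per mL before tail-vein injection into BDF1 mice.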
# [3] = organism: Mus musculus; assay: % inhibition of metastasis at 34 uM in mice; assay type: functional; method in brief: as §1
# [4] = organism: Mus musculus; assay: Number of tumor nodules at 172 uM of compound in mice(Range 136-84 ); assay type: functional; method in brief: as §1
# [5] = organism: Mus musculus; assay: Number of tumor nodules at 103 uM of compound in mice(Range 136-64 ); assay type: functional; method in brief: as §1
# [6] = organism: Mus musculus; assay: Cell growth at 34 MicroM concentration in mice; assay type: functional; method in brief: as §2
# [7] = organism: Mus musculus; assay: Cell growth at 103 uM concentration in mice; assay type: functional; method in brief: as §2
# [8] = organism: Mus musculus; assay: Number of tumor nodules at 34 uM of compound in mice(Range 169-115 ); assay type: functional; method in brief: as §1
# [9] = organism: Mus musculus; assay: % inhibition of metastasis at 172 uM in mice; assay type: functional; method in brief: as §1
# [10] = organism: Mus musculus; assay: Number of tumor nodules at 172 uM of compound in mice(Range 118-23); assay type: functional; method in brief: as §1
# [11] = organism: Mus musculus; assay: Number of tumor nodules at 34 uM of compound in mice(Range 165-133 ); assay type: functional; method in brief: as §1
# [12] = organism: Mus musculus; assay: Cell growth at 34 uM concentration in mice; assay type: functional; method in brief: as §2
# [13] = organism: Mus musculus; assay: Number of tumor nodules at 103 uM of compound in mice(Range 160-114 ); assay type: functional; method in brief: as §1
# [14] = organism: Mus musculus; assay: % inhibition of metastasis at 87 uM in mice; assay type: functional; method in brief: as §1
# [15] = organism: Mus musculus; assay: Cell growth at 29 MicroM concentration in mice; assay type: functional; method in brief: as §2
# [16] = organism: Mus musculus; assay: Number of tumor nodules at 145 uM of compound in mice(Range 5-97 ); assay type: functional; method in brief: as §1
# [17] = organism: Mus musculus; assay: % inhibition of metastasis at 29 uM in mice; assay type: functional; method in brief: as §1
# [18] = organism: Mus musculus; assay: Cell growth at 145 uM concentration in mice; assay type: functional; method in brief: as §2
# [19] = organism: Mus musculus; assay: Number of tumor nodules at 87 uM of compound in mice(Range 122-237 ); assay type: functional; method in brief: as §1
# [20] = organism: Mus musculus; assay: % inhibition of metastasis at 145 uM in mice; assay type: functional; method in brief: as §1
# [21] = organism: Mus musculus; assay: Number of tumor nodules at 29 uM of compound in mice(Range 200-270 ); assay type: functional; method in brief: as §1
# [22] = organism: Mus musculus; assay: Cell growth at 87 uM concentration in mice; assay type: functional; method in brief: as §2
# [23] = system: B16; assay: Compound was tested in vitro, for inhibitory effect on B16BL6 cell invasion, by incubating with 518 uM of compound for 4 hr; assay type: functional, Mus musculus
# Method in brief: (§3)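 B16 BL6 cells were cultured with compound for 72 or 24 h at 37 °C, then lifted with 0.08% sodium citrate (10 min, 37 °C), washed twice and resuspended at 1×10^6/mL in RPMI 1640 + 0.1% BSA. 100 μL went onto filters coated with 5 μg Matrigel then 10 μg laminin, with the same medium below. Incubation was 3 or 4 h at 37 °C, 5% CO2. Filters were wiped, methanol-fixed and hematoxylin-stained; invaded cells were counted in five 0.3 mm² fields (200×). Triplicates, mean ± SD; % inhibition is versus untreated cells.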
# [24] = organism: Mus musculus; assay: Cell growth at 26 uM concentration of the compound; assay type: functional; method in brief: as §2
# [25] = organism: Mus musculus; assay: Number of tumor nodules at 26 uM of compound in mice(Range 148-276 ); assay type: functional; method in brief: as §1
# [26] = system: B16; assay: Compound was tested in vitro, for inhibitory effect on B16BL6 cell invasion, by incubating with 258 uM of compound for 4 hr; assay type: functional, Mus musculus; method in brief: as §3
# [27] = system: B16; assay: Number of cells invaded in cell invasion assay by incubating with 258 uM of compound for 4 hr; assay type: functional, Mus musculus; method in brief: as §3
# [28] = organism: Mus musculus; assay: Cell growth at 78 uM concentration in mice; assay type: functional; method in brief: as §2
# [29] = system: B16; assay: Compound was tested in vitro, for inhibitory effect on B16BL6 cell invasion, by incubating with 129 uM of compound for 4 hr; assay type: functional, Mus musculus; method in brief: as §3
# [30] = system: B16; assay: Number of cells invaded in cell invasion assay by incubating with 518 uM of compound for 4 hr; assay type: functional, Mus musculus; method in brief: as §3
# [31] = organism: Mus musculus; assay: % inhibition of metastasis at 78 uM in mice; assay type: functional; method in brief: as §1
# [32] = organism: Mus musculus; assay: Cell growth at 129 uM concentration in mice; assay type: functional; method in brief: as §2
# [33] = system: B16; assay: Number of cells invaded in cell invasion assay by incubating with 129 uM of compound for 4 hr; assay type: functional, Mus musculus; method in brief: as §3
# [34] = organism: Mus musculus; assay: Number of tumor nodules at 78 uM of compound in mice(Range 89-120 ); assay type: functional; method in brief: as §1
# [35] = organism: Mus musculus; assay: % inhibition of metastasis at 26 uM in mice; assay type: functional; method in brief: as §1
# [36] = organism: Mus musculus; assay: % inhibition of metastasis at 129 uM in mice; assay type: functional; method in brief: as §1
# [37] = organism: Mus musculus; assay: Number of tumor nodules at 129 uM of compound in mice(Range 13-87 ); assay type: functional; method in brief: as §1
# [38] = organism: Mus musculus; assay: Cell growth at 90 uM concentration in mice; assay type: functional; method in brief: as §2
# [39] = organism: Mus musculus; assay: Number of tumor nodules at 30 uM of compound in mice(Range 129-54 ); assay type: functional; method in brief: as §1
# [40] = organism: Mus musculus; assay: % inhibition of metastasis at 150 uM in mice; assay type: functional; method in brief: as §1
# [41] = organism: Mus musculus; assay: % inhibition of metastasis at 30 uM in mice; assay type: functional; method in brief: as §1
# [42] = organism: Mus musculus; assay: Number of tumor nodules at 150 uM of compound in mice(Range 9-1 ); assay type: functional; method in brief: as §1
# [43] = system: B16; assay: Compound was tested in vitro, for inhibitory effect on B16BL6 cell invasion, by incubating with 870 uM of compound for 3 hr; assay type: functional, Mus musculus; method in brief: as §3
# [44] = system: B16; assay: Number of cells invaded in cell invasion assay by incubating with 580 uM of compound for 3 hr; assay type: functional, Mus musculus; method in brief: as §3
# [45] = organism: Mus musculus; assay: Number of tumor nodules at 90 uM of compound in mice(Range 20-7 ); assay type: functional; method in brief: as §1
# [46] = organism: Mus musculus; assay: % inhibition of metastasis at 90 uM in mice; assay type: functional; method in brief: as §1
# [47] = system: B16; assay: Number of cells invaded in cell invasion assay by incubating with 870 uM of compound for 3 hr; assay type: functional, Mus musculus; method in brief: as §3
# [48] = system: B16; assay: Compound was tested in vitro, for inhibitory effect on B16BL6 cell invasion, by incubating with 580 uM of compound for 3 hr; assay type: functional, Mus musculus; method in brief: as §3
# [49] = organism: Mus musculus; assay: Cell growth at 30 uM concentration in mice; assay type: functional; method in brief: as §2
# [50] = organism: Mus musculus; assay: Cell growth at 150 uM concentration in mice; assay type: functional; method in brief: as §2
structure (smiles),measurement,setting,value
CC(=O)N[C@H]1NC[C@@H](C(=O)O)[C@H](N)[C@@H]1O,Inhibition,[1],26.6%
same,No. of cells,[2],1.6e+07 mL
same,Inhibition,[3],1.4%
same,No. of lung metastasis,[4],101.6
same,No. of lung metastasis,[5],108.8
same,No. of cells,[6],1.6e+07 mL
same,No. of cells,[7],2.1e+07 mL
same,No. of lung metastasis,[8],145.2
same,Inhibition,[9],30.9%
CC(=O)N[C@H]1NC[C@@H](C(=O)O)[C@H](N)[C@H]1O,Inhibition,[1],12.1%
same,No. of lung metastasis,[10],82
same,No. of lung metastasis,[11],147.2
same,No. of cells,[2],1.8e+07 mL
same,Inhibition,[3],0%
same,No. of cells,[12],1.4e+07 mL
same,No. of cells,[7],1.4e+07 mL
same,No. of lung metastasis,[13],129.4
same,Inhibition,[9],44.3%
NC1C(C(=O)O)CNC(NC(=O)C(F)(F)F)C1O (stereo not given),Inhibition,[14],38.1%
same,No. of cells,[15],1.6e+06 mL
same,No. of lung metastasis,[16],62.4
same,Inhibition,[17],3.8%
same,No. of cells,[18],1.4e+06 mL
same,No. of lung metastasis,[19],157.8
same,Inhibition,[20],75.5%
same,No. of lung metastasis,[21],245.4
same,No. of cells,[22],1.6e+06 mL
N=C(N)NC1C(C(=O)O)CNC(NC(=O)C(F)(F)F)C1O (stereo not given),Inhibition,[23],63.9%
same,No. of cells,[24],1.9e+06 mL
same,No. of lung metastasis,[25],219
same,Inhibition,[26],44.4%
same,No. of invaded cells,[27],1.3
same,No. of cells,[28],1.3e+06 mL
same,Inhibition,[29],61.1%
same,No. of invaded cells,[30],0.9
same,Inhibition,[31],58.8%
same,No. of cells,[32],1.5e+06 mL
same,No. of invaded cells,[33],0.9
same,No. of lung metastasis,[34],105.6
same,Inhibition,[35],14.1%
same,Inhibition,[36],81%
same,No. of lung metastasis,[37],48.4
CC(=O)NC1NCC(C(=O)O)C(N=C(N)N)C1O (stereo not given),No. of cells,[38],1.7e+07 mL
same,No. of lung metastasis,[39],88.2
same,Inhibition,[40],97%
same,Inhibition,[41],40.1%
same,No. of lung metastasis,[42],4.4
same,Inhibition,[43],58.9%
same,No. of invaded cells,[44],23.7
same,No. of lung metastasis,[45],13.2
same,Inhibition,[46],91%
same,No. of invaded cells,[47],17.7
same,Inhibition,[48],44.8%
same,No. of cells,[49],1.9e+07 mL
same,No. of cells,[50],1.9e+07 mL
